Consider 4 compounds from ChEMBL document CHEMBL1914386, “Neopetrosiquinones A and B, sesquiterpene benzoquinones isolated from the deep-water sponge Neopetrosia cf. proxima” (Bioorg Med Chem, 2011).

In assay [1] the target is TCF4/beta-catenin (Homo sapiens) (UniProt P35222+Q9NQB0). In words: Inhibition of GST-tagged T cell factor4/[…] interaction assessed as reduction in alkaline phosphatase level. The class given is cell-based.
The subject of assay [2] is DLD-1. Briefly: Cytotoxicity against human DLD1 cells after 48 hrs by MTT assay. It is filed as functional, cell-based. The conditions noted are these: DLD-1, 48 h. In outline:
(§1)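 Proliferation of human tumour lines obtained from ATCC: A549 lung adenocarcinoma (CCL-185), PANC-1 pancreatic (CRL-1469), AsPC-1 pancreatic (CRL-1682) and DLD-1 colorectal adenocarcinoma. The assay was run by a protocol described earlier.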

In assay [3] the test system is PANC-1. In words: Cytotoxicity against human PANC1 cells after 48 hrs by MTT assay. The class given is functional, cell-based. Conditions: PANC-1, 48 h. The method in brief: as §1
The nature of assay [4]: Cytotoxicity against human NCI-ADR-RES cells after 48 hrs by MTT assay. It is filed as functional, cell-based.
The subject of assay [5] is ASPC1. Briefly: Cytotoxicity against human AsPC1 cells after 48 hrs by MTT assay. It is filed as functional, cell-based. Conditions: ASPC1, 48 h. The method in brief: as §1
(Tetrazolium assays rely on reduction of a dye to a coloured formazan, in cell work by metabolically active cells.)

Assay [6] deals with A549. Briefly: Cytotoxicity against human A549 cells after 48 hrs by MTT assay. It is filed as functional, cell-based. The conditions noted are these: A549, 48 h. In outline:
as §1

For assay [7], the system named is Trypanosoma cruzi. Briefly: Antitrypanosomal activity against Trypanosoma cruzi Tulahuen assessed as parasite growth after 10 days by nephelometry. The class given is functional. The conditions noted are these: 240 h.

Usually IC50 stands for the concentration needed to halve the response being measured. The GI50 is the concentration at which growth is held to half of that of the control.

Calls of active or inactive are those of the source. No cut-off for these calls is given here.

For the compound `C[C@@]12CCC(=O)c3coc(c31)C(=O)c1cc3c(cc12)C(=O)C=CC3=O`, the inhibition entry in assay [1] was “inactive”.
Consider `C[C@]1(CO)CCC[C@]2(C)c3cc4c(cc3C=C[C@@H]12)C(=O)C=CC4=O`, for which the IC50 in assay [2] was 9.8 µM; in assay [3] it was 13.8 µM; in assay [4], over 15.5 µM; in assay [5] it was over 15.5 µM; in assay [6], over 15.5 µM.
Regarding `CC1(C)CCC[C@@]2(C)c3cc4c(cc3CC[C@H]12)C(=O)C=CC4=O` [CYCLOZONARONE], the GI50 in assay [7] was 0.7 µM.
Consider `C[C@]1(C=O)CCC[C@]2(C)c3cc4c(cc3C(=O)C[C@@H]12)C(=O)C=CC4=O`, for which the IC50 in assay [2] is 3.7 µM; in assay [3], 6.1 µM; in assay [4], over 14.8 µM; in assay [5], 6.1 µM; in assay [6], over 14.8 µM.
